Reference: ChEMBL document CHEMBL4229342, “Synthesis of novel proxyphylline derivatives with dual Anti-Candida albicans and anticancer activity” (Eur J Med Chem, 2018)

Columns and labels:
Assay type in all cases: functional
CCRF-CEM [1] = experiment: Antiproliferative activity against human CCRF-CEM cells assessed as cell viability at 25 uM after 72 hrs by MTT assay; settings: read-out: Activity
Method in brief: (§1)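 MTT viability assay in CCRF-CEM and MCF-7 cells after 72 h exposure at 25, 50, 100 and 200 µM. Results are relative to control cells without inhibitor in 0.5% DMSO. Done in triplicate; values are means ± SD of three independent experiments.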

CCRF-CEM [2] = experiment: Antiproliferative activity against human CCRF-CEM cells assessed as cell viability at 50 uM after 72 hrs by MTT assay; settings: read-out: Activity; method in brief: as §1
CCRF-CEM [3] = experiment: Antiproliferative activity against human CCRF-CEM cells assessed as cell viability at 100 uM after 72 hrs by MTT assay; settings: read-out: Activity; method in brief: as §1
CCRF-CEM [4] = experiment: Antiproliferative activity against human CCRF-CEM cells assessed as cell viability at 200 uM after 72 hrs by MTT assay; settings: read-out: Activity; method in brief: as §1
MCF7 [5] = experiment: Antiproliferative activity against human MCF7 cells assessed as cell viability at 25 uM after 72 hrs by MTT assay; settings: MCF7, 72 h, read-out: Activity; method in brief: as §1
MCF7 [6] = experiment: Antiproliferative activity against human MCF7 cells assessed as cell viability at 50 uM after 72 hrs by MTT assay; settings: MCF7, 72 h, read-out: Activity; method in brief: as §1
MCF7 [7] = experiment: Antiproliferative activity against human MCF7 cells assessed as cell viability at 100 uM after 72 hrs by MTT assay; settings: MCF7, 72 h, read-out: Activity; method in brief: as §1
MCF7 [8] = experiment: Antiproliferative activity against human MCF7 cells assessed as cell viability at 200 uM after 72 hrs by MTT assay; settings: MCF7, 72 h, read-out: Activity; method in brief: as §1
Candida albicans [9] = experiment: Growth inhibition of Candida albicans ATCC 90028 at 16 ug/ml incubated for 18 hrs at 35 degC by broth microdilution method relative to control; settings: ATCC 90028, 18 h, read-out: GI
Candida albicans [10] = experiment: Growth inhibition of Candida albicans ATCC 90028 at 16 ug/ml incubated for 48 hrs at 35 degC by broth microdilution method relative to control; settings: ATCC 90028, 48 h, read-out: GI
Candida albicans [11] = experiment: Growth inhibition of Candida albicans ATCC 90028 at 8 ug/ml incubated for 18 hrs at 35 degC by broth microdilution method relative to control; settings: ATCC 90028, 18 h, read-out: GI
Candida albicans [12] = experiment: Growth inhibition of Candida albicans ATCC 90028 at 8 ug/ml incubated for 48 hrs at 35 degC by broth microdilution method relative to control; settings: ATCC 90028, 48 h, read-out: GI
Candida albicans [13] = experiment: Growth inhibition of Candida albicans ATCC 90028 at 4 ug/ml incubated for 18 hrs at 35 degC by broth microdilution method relative to control; settings: ATCC 90028, 18 h, read-out: GI
Candida albicans [14] = experiment: Growth inhibition of Candida albicans ATCC 90028 at 8 ug/ml incubated for 4 hrs at 35 degC by broth microdilution method relative to control; settings: ATCC 90028, 4 h, read-out: GI
Candida albicans [15] = experiment: Growth inhibition of Candida albicans ATCC 90028 at 2 ug/ml incubated for 18 hrs at 35 degC by broth microdilution method relative to control; settings: ATCC 90028, 18 h, read-out: GI
Candida albicans [16] = experiment: Growth inhibition of Candida albicans ATCC 90028 at 2 ug/ml incubated for 4 hrs at 35 degC by broth microdilution method relative to control; settings: ATCC 90028, 4 h, read-out: GI
Candida albicans [17] = experiment: Growth inhibition of Candida albicans ATCC 90028 at 1 ug/ml incubated for 18 hrs at 35 degC by broth microdilution method relative to control; settings: ATCC 90028, 18 h, read-out: GI
Candida albicans [18] = experiment: Growth inhibition of Candida albicans ATCC 90028 at 1 ug/ml incubated for 4 hrs at 35 degC by broth microdilution method relative to control; settings: ATCC 90028, 4 h, read-out: GI
Candida albicans [19] = experiment: Growth inhibition of Candida albicans ATCC 90028 at 0.5 ug/ml incubated for 18 hrs at 35 degC by broth microdilution method relative to control; settings: ATCC 90028, 18 h, read-out: GI
Candida albicans [20] = experiment: Growth inhibition of Candida albicans ATCC 90028 at 0.5 ug/ml incubated for 4 hrs at 35 degC by broth microdilution method relative to control; settings: ATCC 90028, 4 h, read-out: GI
Candida albicans [21] = experiment: Growth inhibition of Candida albicans ATCC 90028 at 0.25 ug/ml incubated for 18 hrs at 35 degC by broth microdilution method relative to control; settings: ATCC 90028, 18 h, read-out: GI
Candida albicans [22] = experiment: Growth inhibition of Candida albicans ATCC 90028 at 0.25 ug/ml incubated for 4 hrs at 35 degC by broth microdilution method relative to control; settings: ATCC 90028, 4 h, read-out: GI
Candida albicans [23] = experiment: Growth inhibition of Candida albicans ATCC 90028 at 0.125 ug/ml incubated for 18 hrs at 35 degC by broth microdilution method relative to control; settings: ATCC 90028, 18 h, read-out: GI
Candida albicans [24] = experiment: Growth inhibition of Candida albicans ATCC 90028 at 0.125 ug/ml incubated for 4 hrs at 35 degC by broth microdilution method relative to control; settings: ATCC 90028, 4 h, read-out: GI
Candida albicans [25] = experiment: Growth inhibition of Candida albicans ATCC 90028 at 0.0625 ug/ml incubated for 18 hrs at 35 degC by broth microdilution method relative to control; settings: ATCC 90028, 18 h, read-out: GI
Candida albicans [26] = experiment: Growth inhibition of Candida albicans ATCC 90028 at 0.0625 ug/ml incubated for 4 hrs at 35 degC by broth microdilution method relative to control; settings: ATCC 90028, 4 h, read-out: GI
Candida albicans [27] = experiment: Growth inhibition of Candida albicans ATCC 90028 at 0.0313 ug/ml incubated for 18 hrs at 35 degC by broth microdilution method relative to control; settings: ATCC 90028, 18 h, read-out: GI
Candida albicans [28] = experiment: Growth inhibition of Candida albicans ATCC 90028 at 0.0313 ug/ml incubated for 4 hrs at 35 degC by broth microdilution method relative to control; settings: ATCC 90028, 4 h, read-out: GI
Candida albicans [29] = experiment: Fungicidal activity against Candida albicans ATCC 90028 assessed as log reduction in cell viability at 16 ug/ml after 48 hrs at 35 degC
Method in brief: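 MFC assay on C. albicans ATCC 90028 following M27-A3, at the molar equivalent of 16 µg/mL. CFU of treated cells were compared with CFU of the untreated inoculum. Activity is given as lg R = lg CFU/mL control − lg CFU/mL treated, and lg R ≥3 was defined as fungicidal. Values are means of two independent experiments.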

| Compound | viability at 25 µM (CCRF-CEM [1]) | viability at 50 µM (CCRF-CEM [2]) | viability at 100 µM (CCRF-CEM [3]) | viability at 200 µM (CCRF-CEM [4]) | viability at 25 µM (MCF7 [5]) | viability at 50 µM (MCF7 [6]) | viability at 100 µM (MCF7 [7]) | viability at 200 µM (MCF7 [8]) | inhibition of growth at 16 µg/mL (Candida albicans [9]) | inhibition of growth at 16 µg/mL (Candida albicans [10]) | inhibition of growth at 8 µg/mL (Candida albicans [11]) | inhibition of growth at 8 µg/mL (Candida albicans [12]) | inhibition of growth at 4 µg/mL (Candida albicans [13]) | inhibition of growth at 8 µg/mL (Candida albicans [14]) | inhibition of growth at 2 µg/mL (Candida albicans [15]) | inhibition of growth at 2 µg/mL (Candida albicans [16]) | inhibition of growth at 1 µg/mL (Candida albicans [17]) | inhibition of growth at 1 µg/mL (Candida albicans [18]) | inhibition of growth at 0.5 µg/mL (Candida albicans [19]) | inhibition of growth at 0.5 µg/mL (Candida albicans [20]) | also measured |
| --- | --- | --- | --- | --- | --- | --- | --- | --- | --- | --- | --- | --- | --- | --- | --- | --- | --- | --- | --- | --- | --- |
| CC(Cn1cnc2c1c(=O)n(C)c(=O)n2C)OC(=O)CC(=O)c1ccccc1 (configuration not stated) | 85.1% | 88.1% | 65.6% | 38.5% | 91.3% | 79.8% | 79.3% | 81.8% | 99.7% | 99% | 99.8% | 99% | 99.2% | 99.1% | 99.3% | 99.1% | 99.3% | 99.1% | 99.1% | 99% | inhibition of growth at 0.25 µg/mL (Candida albicans [21]): 99.1%; inhibition of growth at 0.25 µg/mL (Candida albicans [22]): 99%; inhibition of growth at 0.125 µg/mL (Candida albicans [23]): 99.2%; inhibition of growth at 0.125 µg/mL (Candida albicans [24]): 99%; inhibition of growth at 0.0625 µg/mL (Candida albicans [25]): 99.2%; inhibition of growth at 0.0625 µg/mL (Candida albicans [26]): 99.1%; inhibition of growth at 0.0313 µg/mL (Candida albicans [27]): 99.2%; inhibition of growth at 0.0313 µg/mL (Candida albicans [28]): 99.1%; log(activity) (Candida albicans [29]): 0.7 |
| CC(Cn1cnc2c1c(=O)n(C)c(=O)n2C)OCc1cn(-c2cccc3ccccc23)nn1 (configuration not stated) | 90% | 67.7% | 34.2% | 4.1% | 93.5% | 91.9% | 93.3% | 77% | 99.6% | 99.1% | 99.9% | 99.6% | 99.8% | 99.6% | 99.8% | 99.2% | 99.7% | 99.5% | 99.7% | 99.3% | inhibition of growth at 0.25 µg/mL (Candida albicans [21]): 99.8%; inhibition of growth at 0.25 µg/mL (Candida albicans [22]): 99.5%; inhibition of growth at 0.125 µg/mL (Candida albicans [23]): 100%; inhibition of growth at 0.125 µg/mL (Candida albicans [24]): 99.7%; inhibition of growth at 0.0625 µg/mL (Candida albicans [25]): 100%; inhibition of growth at 0.0625 µg/mL (Candida albicans [26]): 99.8%; inhibition of growth at 0.0313 µg/mL (Candida albicans [27]): 99.9%; inhibition of growth at 0.0313 µg/mL (Candida albicans [28]): 99.1%; log(activity) (Candida albicans [29]): 0.5 |
| CC(Cn1cnc2c1c(=O)n(C)c(=O)n2C)OC(=O)Nc1ccccc1 (configuration not stated) | 78.9% | 73.1% | 53.5% | 38.5% | 91.9% | 83.6% | 84.7% | 81% | 100% | 99.1% | 99.9% | 99.2% | 99.7% | 99.2% | 100% | 99.4% | 99.9% | 99.3% | 100% | 99.2% | inhibition of growth at 0.25 µg/mL (Candida albicans [21]): 100%; inhibition of growth at 0.25 µg/mL (Candida albicans [22]): 99.2%; inhibition of growth at 0.125 µg/mL (Candida albicans [23]): 100%; inhibition of growth at 0.125 µg/mL (Candida albicans [24]): 99.3%; inhibition of growth at 0.0625 µg/mL (Candida albicans [25]): 100%; inhibition of growth at 0.0625 µg/mL (Candida albicans [26]): 99.3%; inhibition of growth at 0.0313 µg/mL (Candida albicans [27]): 100%; inhibition of growth at 0.0313 µg/mL (Candida albicans [28]): 99.4%; log(activity) (Candida albicans [29]): 0.6 |
